Compounds with a hit are over-represented: about 2.2% of the library has one in this group of screens.
FLuc stim CS: FLuc activators, initial screening, artefact control for FLuc-dependent activation tests, biochemical, ATPlite luminescence; ATPlite luciferase biochemical, 10 min; 0 = ATP-free wells, 1 = DMSO control; activation factor at 10 µM; 200,000 tested, under 10 active;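 active means luciferase activation factor, scaled between plate controls, of at least 2 with compound at 10 µM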
Target sequence (P08659 whole entry, looked up): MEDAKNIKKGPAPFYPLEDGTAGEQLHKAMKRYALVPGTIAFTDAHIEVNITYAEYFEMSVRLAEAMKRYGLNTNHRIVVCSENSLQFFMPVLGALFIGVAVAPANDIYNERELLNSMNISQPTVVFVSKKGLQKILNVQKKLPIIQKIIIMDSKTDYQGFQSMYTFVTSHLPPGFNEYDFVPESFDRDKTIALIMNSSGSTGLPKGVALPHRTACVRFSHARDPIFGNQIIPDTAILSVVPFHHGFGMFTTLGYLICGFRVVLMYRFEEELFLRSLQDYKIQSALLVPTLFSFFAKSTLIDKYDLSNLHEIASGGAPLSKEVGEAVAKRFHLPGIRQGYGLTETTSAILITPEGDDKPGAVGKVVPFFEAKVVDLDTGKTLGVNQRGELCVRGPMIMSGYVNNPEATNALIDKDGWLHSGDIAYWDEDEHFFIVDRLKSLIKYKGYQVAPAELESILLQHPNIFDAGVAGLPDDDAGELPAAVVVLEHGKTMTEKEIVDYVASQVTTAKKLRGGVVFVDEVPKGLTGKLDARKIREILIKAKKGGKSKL
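Material: Luciferase/luciferin reagent mix; Doses: test compounds dosed from 2 mM stocks in 100% DMSO; Schedule: 10 min incubation after luciferase reagent addition, room temperature; Measured by: luminescence from luciferase reaction; Read-out: luminescence gain marking luciferase activators.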
PPC-1+TRAIL kill: compounds killing PPC-1 cancer cells with TRAIL present, primary screen, TRAIL potentiator project, ATPLite luminescence, uHTS; PPC-1 cells + TRAIL, ATPLite viability luminescence; cell killing (% activity), % at 4 µM or 5 µM; 220,000 compounds, 0.41% hits; AID 1443, 2008;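 active means cell killing above 50% in the first pass at 4 µM, then a duplicate retest at 5 µM averaging 50% or more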;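 further: plate controls were cells with TRAIL plus DMSO for no effect and medium-only wells lacking cells for full effect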
FLuc inh counter: firefly luciferase enzyme inhibitors, primary screen, artefact control for luciferase-based inhibitor screens, biochemical, luminescence, ATPLite | Luciferin 4-monooxygenase (Photinus pyralis), P08659 | 10 min | inhibition, % at 10 µM | 200,000 compounds, 1.5% hits;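 active means inhibition above about 50% when tested at 10 µM, limit read from the data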
APP 5'UTR act: activators of APP 5'UTR luciferase reporter, primary screen, SH-SY5Y cells | SH-SY5Y APP 5'UTR luciferase reporter, luminescence; zero percent = DMSO vehicle wells | activation, % at 2 µM | AID 1276, 2008 | 190,000 compounds, 1% hits;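 active means activation above a set limit, based on mean plus 3 SD of controls, cut at about 140% in these data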
C8 TRAIL sens: viability loss with TRAIL in NB7+C8 cells, primary screen, TRAIL sensitizer project, cell-based, ATPlite luminescence | inhibition (viability loss, TRAIL sensitization), % at 10 µM | 360,000 compounds, 1% hits | AID 624354, 2012;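 active means compounds causing at least 50% loss of cell viability in the single-dose screen, relative to plate controls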
NF-kB expr up: activators of NF-kB expression in neurons, primary screen, cell-based, HTS; human neuronal cells, NF-kB reporter expression; active compounds read high; fold change at 12.5 µM; 190,000 compounds, 1.6% hits; AID 1239, 2008; in the data active means fold change above about 3.3
Active calls of the source: *; . = no result given.

SMILES	FLuc stim CS	PPC-1+TRAIL kill	FLuc inh counter	APP 5'UTR act	C8 TRAIL sens	NF-kB expr up
O=C(Nc1ncc2c(n1)CC(c1ccco1)CC2=O)c1ccccc1 (centres undefined)	1.1	58.0*	-9.5	1.5	0.3	1.17
CCn1ccc(C(=O)Nc2ccc(Cl)cn2)n1	0.9	14.6	11.1	.	2.4	2.82
COC(=O)c1ccc(-c2nc3cc(N)ccc3o2)cc1	0.2	32.4	82.9*	-30.7	55.9*	2.33
CC(C)(C)N1C(=O)c2ccccc2NC(=O)C1C(=O)NCc1ccco1 (centres undefined)	.	.	.	.	1.0	.
COc1cc(OC)c(C(=O)Nc2cccnc2)cc1OC	.	.	.	.	-7.5	.
COc1cc(OC)cc(C(=O)Oc2ccc(/C=N/Nc3nc4ccccc4s3)cc2OC)c1	1	12.9	-2.8	115.2	2.2	1.72
COC1=CC(=O)OC(c2ccccc2C(F)(F)F)C1 (centres undefined)	.	.	.	.	9.1	.
Cc1ccc(C(=O)Nc2ncc3c(n2)CC(c2ccco2)CC3=O)cc1 (centres undefined)	0.9	30.8	13.0	30.6	9.8	1.24
Cc1csc(SCc2nnc(-c3ccc(Cl)cc3)o2)n1	0.9	8.0	11.4	94.7	0.4	3.69*
COc1cccc(Nc2nc(C(N)c3ccccc3)cs2)n1 (centres undefined)	.	.	.	.	9.7	.
Cc1ccc(-c2nn(-c3ccccc3)cc2C(N)=O)o1	1	10.1	-0.1	17.2	-1.9	0.92
c1ccc(OCCSc2nnc3sc4ccccc4n23)cc1	0.2	40.2	79.5*	120.0	36.7	1.41
COc1cccc(C(=O)Nc2nc3c(s2)CN(C)CC3)c1	0.4	23.2	56.1*	59.9	22.7	1.79
Cc1nc(N2CCN(S(=O)(=O)c3ccccc3C#N)CC2)c2c(-c3cccs3)csc2n1	1	25.2	-3.0	-0.5	6.0	1.07
CCOc1cccc(C(=O)Nc2ccc3c(c2)OCCO3)c1	.	.	.	.	59.2*	.
COc1ccc(S(=O)(=O)N2Cc3ccccc3CC2C(=O)Nc2nccs2)cc1 (centres undefined)	1	17.4	-4.2	180.1*	0.3	1.61
C/C(=N/NC(=O)c1ccc2c(c1)OCO2)c1cccc(NC(=O)C(C)(C)C)c1	0.5	21.3	52.9*	-2.2	34.0	1.49
Cn1c(=N)n(CC(=O)c2ccc(Cl)c(Cl)c2)c2ccccc21	.	.	.	.	66.2*	.
Clc1ccc(COn2nnc3ccccc32)c(Cl)c1	0.9	13.4	12.5	152.6*	13.3	2.44
O=C(N/N=C/C(Br)=C/c1ccccc1)c1n[nH]c2c1CCC2	0.5	10.8	47.0	.	-5.6	7.95*
COc1ccc(/C=C/c2nc3sc4c(c3c(=O)o2)CCC4)cc1	.	.	.	1.1	5.0	.
Cc1ccc(NC(=O)c2ccccc2O)cc1	0.2	40.6	77.5*	130.6	52.4*	6.02*
N/C(=N/O)c1nc(N2CCCC2)nc(N(c2ccccc2)c2ccccc2)n1	1.1	27.0	-10.9	-17.4	59.1*	0.97
O=C(CCSc1ccccn1)Nc1ccc(Br)cc1	1	13.8	2.0	65.1	16.6	3.38*
O=C(N/N=C/c1ccccc1C(F)(F)F)c1ccc(O)cc1	0.4	23.7	55.4*	45.0	20.8	1.68
SMILES	FLuc stim CS	PPC-1+TRAIL kill	FLuc inh counter	APP 5'UTR act	C8 TRAIL sens	NF-kB expr up
CC1(C(=O)NCc2cccnc2)CCN1C(=O)Cc1cccs1 (centres undefined)	.	.	.	.	-2.8	.
COc1ccc(C(=O)OCC(=O)c2ccc(C3CCCCC3)cc2)cc1	1	1.4	-1.7	24.5	9.7	1.1
O=C(NCCc1ccccc1F)c1ccc2c(c1)OCCO2	.	.	.	.	91.5*	.
CCN(CC)c1ccc(N=Nc2nn(C)c(C)c2[N+](=O)[O-])cc1	0.2	41.9	75.9*	141.7*	63.1*	5.69*
COc1ccc(CC(N)c2csc(Nc3ccc(C(=O)c4ccccc4)cc3)n2)cc1 (centres undefined)	.	.	.	.	9.3	.
CCS(=O)(=O)N1CCN(C(=O)c2ccc3nc(C)c(N(C)C(=O)CCc4ccccc4)n3c2)CC1	.	.	.	.	-9.2	.
Cc1ccc2nc(-c3ccccn3)[nH]c2c1	.	.	.	.	70.3*	.
Cc1ccc(F)cc1C(=O)N1CCCCC1c1cc(C(=O)Nc2cccc(C#N)c2)no1 (centres undefined)	.	.	.	.	12.8	.
Cc1nc(N2CCCCC2)c2c(-c3cccs3)csc2n1	1	7.8	-1.8	-6.2	9.2	7.75*
Nc1nc2cc(Cl)ccc2cc1C(=O)NCCCc1ccccc1	.	.	.	.	26.0	.
CCOC(=O)c1ccc(N/C=C/C(=O)c2ccc(OC)cc2)cc1	1	22.1	-3.5	4.6	-1.1	1.56
COc1ccccc1/C=N/OC(=O)c1ccc(C)cc1	0.3	6.7	71.2*	16.8	-14.9	1.29
COc1ccc(Cc2c(-c3ccc(C)cc3)nc3ccc(Cl)cn23)c(C)c1	.	.	.	.	-8.6	.
OC(c1ccc(F)cc1)c1nc(-c2cc3ccccc3o2)cs1 (centres undefined)	.	.	.	.	-3.9	.
O=C(CC(=O)c1ccccc1)Nc1ccc2c(c1)OCCO2	0.6	19.5	41.5	129.3	28.1	3.93*
NNc1nc(-c2ccccc2Cl)nc2sc3c(c12)CCCC3	0.2	11.2	81.9*	50.2	49.1	3.31*
Cc1cc(C)c(C)c(S(=O)(=O)N2CCN(CC(=O)c3c(N)n(Cc4ccccc4)c(=O)n(C)c3=O)CC2)c1C	1	20.4	-0.6	-5.0	60.9*	0.84
Cc1ccc(OCc2nc(-c3cccs3)no2)c([N+](=O)[O-])c1	0.4	44.1	60.9*	197.9*	37.6	11.2*
CCCCCNC(=O)C(c1ccncc1)n1c(=O)c(-c2cc3ccccc3[nH]2)nc2ccccc21 (centres undefined)	.	.	.	.	-6.2	.
Cc1nn(Cc2ccccc2Cl)c(Cl)c1C(=O)NCCc1ccccc1	0.8	16.5	22.3	.	5.4	3.49*
Fc1ccc2nc(Nc3nc4cc5c(cc4s3)OCCO5)sc2c1	0.5	21.0	52.1*	102.4	25.5	1.6
OCCCNc1ncnc2c1ncn2[C@H]1CN(Cc2ccc(Cl)cc2)C[C@@H](CO)O1	.	.	.	.	-1.9	.
O=C(CCCc1cccs1)Nc1ccc2c(c1)OCO2	0.8	8.3	15.6	161.8*	5.8	4.22*
CCOC(=O)N1CCC(Nc2c(N3CCN(c4cc(Cl)ccc4C)CC3)c(=O)c2=O)CC1	1.1	7.5	-10.6	22.7	22.6	0.75
CC(C)(C)c1ccc(OCC(=O)Nc2cccc(S(=O)(=O)NC3=NCCCCC3)c2)cc1	.	.	.	.	6.2	.
Cn1c(=Nc2ccccc2)sc2ccccc21	1	-1.5	-1.7	17.5	-2.7	1.51
Cc1nc(-c2ccc(NC(=O)c3ccccc3C)cc2)cs1	0.4	29.2	61.5*	119.9	39.4	5.06*
CC(C)Cc1cc(C(=O)Nc2ccc(Br)cc2)no1	.	14.2	.	.	5.8	.
Nc1ccc(Nc2nc(-c3cc4ccccc4oc3=O)cs2)cc1	0.9	.	6.0	94.8	-4.8	8.98*

Source: PubChem
